From PubChem
TCR CD3 inh: inhibitors of human TCR-CD3 interaction; TAMRA-labeled TCR probe fluorescence, biochemical; inhibition, % at 9.4 µM; 360,000 tested, 0.37% active; in the data active = inhibition above about 19%;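 also: recombinant mutant TCR 2C K166C tagged with TAMRA read by polarization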
HTRA1 inh: inhibitors of human serine peptidase HTRA1; inhibition, % at 5.96 µM; recombinant HTRA1, FP-rhodamine activity-based probe, fluorescence polarization; AID 504803; 340,000 tested, 0.5% active; Q92743; in the data active = inhibition above about 36%
SIAE inh: inhibitors of human sialic acid acetylesterase SIAE | Q9HAT2 | SIAE FP-Rh probe binding, fluorescence polarization | inhibition, % at 9.66 µM | 370,000 tested, 0.69% active | AID 1053197;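 active = inhibition above a cutoff: mean of compounds within the control limits plus 3 SD of those, cut at about 17% in these data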
rCAG RNA binder: r(CAG) repeat RNA binding. 370,000 tested, 1.3% active. inhibition, % at 3 µM. AID 651821. TO-PRO-1 dye displacement fluorescence;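 active = inhibition above the plate cutoff, the mean of all test compounds on that plate plus 3 SD, cut at about 35% in these data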;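 also: higher means more dye released from RNA so lower well fluorescence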
mABHD4 FP: ABHD4 (mouse) inhibition, primary FP screen; Q8VD66; purified mABHD4, FP-Rh probe fluorescence polarization; inhibition, % at 8.92 µM; 370,000 tested, 0.54% active;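 active = inhibition exceeding the mean over every tested compound plus 3 SD, cut at about 30% in these data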
Target sequence (Q8VD66 whole entry, looked up): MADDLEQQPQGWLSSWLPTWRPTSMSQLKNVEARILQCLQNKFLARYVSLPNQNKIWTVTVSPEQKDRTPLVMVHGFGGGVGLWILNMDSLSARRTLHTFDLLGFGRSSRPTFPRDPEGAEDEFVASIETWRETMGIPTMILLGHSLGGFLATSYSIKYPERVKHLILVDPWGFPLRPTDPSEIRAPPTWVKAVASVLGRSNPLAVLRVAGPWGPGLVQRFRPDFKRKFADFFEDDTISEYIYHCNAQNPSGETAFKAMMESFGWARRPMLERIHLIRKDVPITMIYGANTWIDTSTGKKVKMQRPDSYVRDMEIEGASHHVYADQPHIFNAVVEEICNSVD
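Assay system: wild-type mouse ABHD4 protein; compound: single nominal dose of 8.92 µM, 0.89% DMSO final; schedule: 45 min + 60 min at 25 °C; measured by: FP readout, ex 525 nm / em 598 nm; evaluation: % inhibition of FP-Rh probe binding versus controls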
SIAE confirm: confirmation of human SIAE inhibitors. shares compounds with SIAE inh. 2,300 tested, 13% active. inhibition, % at 9.66 µM. AID 1117263. SIAE FP-Rh activity-based probe, fluorescence polarization;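 active = mean inhibition of the replicates above the hit cutoff set in the primary screen, cut at about 17% in these data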;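 also: inhibitors lower polarization as more probe stays unbound to SIAE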
A number is an active result; 0 = inactive; - = not tested or not shown. Sampled rows, rich in hits. Any-hit rate of the full collection: about 2.5%.

SMILES | TCR CD3 inh | HTRA1 inh | SIAE inh | rCAG RNA binder | mABHD4 FP | SIAE confirm
N#CC(=C1C=C(Br)C(=NO)C=C1Cl)c1ccc(Cl)cc1 | 0 | 0 | 33 | 0 | 0 | 50
COc1cccc(CN2C(=O)c3ccccc3S2(=O)=O)c1 | 0 | 0 | 17 | 0 | 0 | 0
COc1ccc(NCC(=O)N/N=C(\C)c2cc3ccccc3o2)cc1 | 0 | 0 | 18 | 0 | 0 | 0
CC(C)(C)C(=O)N1CCN(c2nc3ccc(Cl)cc3s2)CC1 | 0 | 0 | 17.6 | 0 | 0 | 0
CC(=O)c1cccc(-c2ccnc3c2CC(C(=O)Nc2ccc(Cl)cc2)O3)c1 (centres undefined) | 0 | - | 0 | 0 | 0 | -
Nc1c(-c2ccccc2Cl)cnn1-c1cccc([N+](=O)[O-])c1 | 0 | 0 | 75 | 0 | 0 | 0
CCN1CCN(S(=O)(=O)c2ccc(Cl)c(C(=O)N(CC)CC(=O)Nc3ccc(OC)cc3)c2)CC1 | 0 | 0 | 0 | 0 | 0 | -
COc1ccc(Nc2ncnc3sc(-c4ccccc4)cc23)cc1 | 0 | 0 | 33.0 | 0 | 0 | 0
Cc1ccc(NC2=CC(=O)CC(C)(C)C2)cc1Cl | 0 | 0 | 20 | 0 | 0 | 0
COc1ccc(/C=C/C(=O)NC(=S)Nc2cc([N+](=O)[O-])ccc2O)cc1OC | 50 | 0 | 18 | 52 | 0 | 0
CCCCC(=O)NC(NC(=S)N1CCOCC1)C(Cl)(Cl)Cl (centres undefined) | 0 | 0 | 0 | 0 | 0 | -
O=C(CNc1ccc2ccccc2c1)N/N=C/c1cc2ccccc2nc1Cl | 0 | 0 | 18 | 0 | 0 | 0
Cn1nc([N+](=O)[O-])c(C(C#N)c2nc3ccccc3n2C)c(Cl)c1=O (centres undefined) | 0 | 0 | 27.3 | 0 | 0 | 0
CC(NC(=O)c1ccccc1)C(=O)N/N=C/c1ccco1 (centres undefined) | 0 | 0 | 18 | 0 | 0 | 0
COc1ccc(C(=O)c2[nH]c(N)c(C(=O)NCCc3c[nH]c4ccccc34)c2-c2ccc(Cl)cc2)cc1 | 0 | - | 0 | 0 | 0 | -
CCN1CCN(C(=O)C2CCN(S(=O)(=O)c3ccc(SC)cc3)CC2)CC1 | 0 | 0 | 0 | 0 | 0 | -
Cc1cccc(/C(N)=N/OC(=O)c2ccc(F)cc2)c1 | 0 | 0 | 20 | 0 | 0 | 0
C[C@H]1Cn2cnc(C(=O)NCC(=O)OC(C)(C)C)c2C(=O)N1 | 0 | 0 | 0 | 0 | 0 | -
O=S1(=O)CC(N2CC=CC2)CN1C1CCCCC1 (centres undefined) | 0 | - | 0 | 0 | 0 | -
CC1CCCN(CCC(=O)Nc2ccccc2)C1 (centres undefined) | 0 | 0 | 0 | 0 | 0 | -
C/C(C=NNC(=O)c1cc(-c2ccc(C)c(C)c2)n[nH]1)=C/c1ccco1 | - | - | 0 | 0 | 0 | -
C=CCNC(=O)c1onc(CSc2ccc(OC)cc2)c1C(=O)O | 0 | 0 | 21.8 | 0 | 0 | 0
Oc1ccccc1/C=N/n1c(-c2ccccc2)n[nH]c1=S | 0 | 0 | 0 | 0 | 0 | -
COc1ccc2[nH]c3c(c2c1)CCN1C(=O)C(CC(=O)NCCCn2ccnc2)C[C@H](C(=O)N2CCOCC2)[C@@]31CCC1CCCC1 (some centres undefined) | 0 | 0 | 0 | 0 | 0 | -
CNc1nnc(CSc2nc(C)cc(C)n2)s1 | 0 | 0 | 27 | 0 | 0 | 0
SMILES | TCR CD3 inh | HTRA1 inh | SIAE inh | rCAG RNA binder | mABHD4 FP | SIAE confirm
Cc1ccn2c(NC3CCCC3)c(-c3ccncc3)nc2c1 | 0 | 0 | 18 | 0 | 0 | 0
CCCCCCCC(=O)NNC(=O)Cc1ccccc1 | - | 0 | - | - | - | -
CCCCc1c(-c2ccccc2OC)ncn1Cc1cccc(OC)c1 | 0 | - | 20 | 0 | 0 | 0
O=C(/C=C/c1ccccc1)CCN1CCCCC1 | 0 | 0 | 0 | 0 | 0 | -
COc1cccc(NC(=S)N/N=C2\CC(C)(C)Oc3ccc(O)cc32)c1 | 0 | 0 | 36 | 0 | 0 | 21
COc1cccc(CNc2ccccn2)c1O | 0 | 0 | 0 | 0 | 0 | -
Cc1c(C2(O)CCCCC2)[nH]c2cnccc12 | 0 | 0 | 23 | 0 | 0 | 0
Nc1ccc2nc(-c3ccc(-c4nc5ccc(N)cc5[nH]4)cc3)[nH]c2c1 | 0 | - | 17 | 0 | 0 | 26
CC(C)N1CC(O)=C(c2nc3ccccc3[nH]2)C1=N | 0 | 0 | 0 | 0 | 0 | -
O=C(CCn1c2c(c3ccccc31)CCCC2)NNC(=O)c1cccc([N+](=O)[O-])c1 | 0 | 0 | 18 | 0 | 0 | 0
Cc1ccccc1-c1cnn(-c2cccc([N+](=O)[O-])c2)c1N | 0 | 0 | 0 | 0 | 0 | -
COc1cccc(/C=N/Nc2nc(Nc3ccc([N+](=O)[O-])cc3)nc(N3CCCC3)n2)c1O | 0 | - | 19.0 | 0 | 0 | 0
O=C(CSc1n[nH]c(-c2cccnc2)n1)Nc1ccc(Br)cc1 | 0 | 0 | 0 | 0 | 0 | -
O=C(c1ccccc1F)N1CCN(c2ccccc2)CC1 | 0 | 0 | 17 | 0 | 0 | 0
CC1(C(=O)NS(=O)(=O)c2ccccc2C(F)(F)F)CCN1C(=O)CC1CCCC1 (centres undefined) | 0 | - | 0 | 0 | 0 | -
C#CCOc1coc(COC(=O)c2ccccc2)cc1=O | 0 | 0 | 0 | 0 | 0 | -
CCc1ccccc1Nc1ccc(C(=O)O)cc1N | 0 | 0 | 0 | 0 | 0 | -
Cc1ccc2nc(N3CCN(C(=O)c4cccs4)CC3)c(C#N)cc2c1 | 0 | 0 | 0 | 0 | 0 | -
CCOC(=O)N1CCC(NC(=O)C2CCN(C(=O)N3CC(C)Oc4ccccc43)CC2)CC1 (centres undefined) | 0 | 0 | 20 | 0 | 0 | 0
Cc1cc(C)nc(SCC(=O)Nc2ncc3c(n2)CCCC3=O)n1 | 0 | 0 | 47.2 | 0 | 0 | 0
CCCCC(=O)N/N=C/c1ccc(-c2ccc([N+](=O)[O-])cc2)o1 | 0 | 0 | 0 | 0 | 0 | -
Cc1sc2nc(SCC(=O)Nc3ccc(Cl)c(C(=O)O)c3)[nH]c(=O)c2c1C | 0 | 0 | 0 | 0 | 0 | -
CCOC(=O)CN(C(=O)CSc1nnc2c(n1)[nH]c1ccccc12)c1ccccc1 | 0 | 0 | 23 | 0 | 0 | 0
CCOC(=O)N1CCC(NC(=O)C2CCN(C(=O)N3CC(C)Oc4ccc(C)cc43)CC2)CC1 (centres undefined) | 0 | 0 | 0 | 0 | 0 | -
COc1ccc(NC(=O)Nc2cccc3c2O[C@H](CN(C)C(=O)Nc2ccc(OC)cc2)[C@@H](C)CN([C@H](C)CO)C3=O)cc1 | 0 | 0 | 0 | 0 | 0 | -
SMILES | TCR CD3 inh | HTRA1 inh | SIAE inh | rCAG RNA binder | mABHD4 FP | SIAE confirm
CC1(c2ccc(Cl)cc2Cl)NC(=O)N(CC(=O)Nc2ccc3[nH]c(=O)[nH]c3c2)C1=O (centres undefined) | 0 | 0 | 24 | 0 | 0 | 0
CCOc1ccc(CNC(=O)c2cccc(NC(=O)C3=C(C)OCCS3)c2)cc1 | 0 | 0 | 0 | 0 | 0 | -
CC1CN(c2ccc(NC(=S)Nc3ccc(N4CC(C)OC(C)C4)cc3)cc2)CC(C)O1 (centres undefined) | 0 | 0 | 20 | 0 | 0 | 0
C[C@H]1CNCCN1c1ccc(N2CCS(=O)(=O)CC2)c(C#N)c1 | 0 | - | 0 | 0 | 0 | -
CCCN1C(=O)c2cccc3c(N4CCCCC4)ccc(c23)C1=O | 0 | 0 | 19.7 | 0 | 0 | 0
Clc1ccc(N/N=C/c2ccncc2)cc1Cl | 0 | 0 | 24 | 0 | 0 | 19
